# Experiments:
# [1] = Inhibition of soybean 15-lipoxygenase; parameters: species or system Glycine max
# Method in brief: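 Soybean 15-lipoxygenase (final 167 U/mL, kept on ice) in 0.2 M borate buffer pH 9.00 with linoleic acid (134 µM) substrate. Activity followed as absorbance increase at 234 nm from 30 to 90 s after enzyme addition. Compounds added in ethanol (final 1%); ethanol-only uninhibited controls measured at regular intervals. IC50 by linear interpolation between points around 50% activity.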
# [2] = Partition co-efficient, log P of the compound; assay type: physicochemical; details: octanol/water
IC50 [1],logP [2],Compound
53 µM,1.7,Cc1nc(N2CCOCC2)nc2c1Nc1ccccc1S2
76 µM,2.98,Cc1nc(N2CCC(C)CC2)nc2c1Nc1ccccc1S2
> 200 µM,1.95,Cc1nc(N2CCC(O)CC2)nc2c1Nc1ccccc1S2

# Second part, the compound before the results:
Compound,IC50 [1],logP [2]
Cc1nc(N2CCCCC2)nc2c1Nc1ccccc1S2,58 µM,2.74
Cc1nc(N2CCCC2)nc2c1Nc1ccccc1S2,48 µM,2.49
Cc1nc(N2CCN(C)CC2)nc2c1Nc1ccccc1S2,18 µM,1.95
CCN1CCN(c2nc(C)c3c(n2)Sc2ccccc2N3)CC1,34 µM,2.19
Cc1nc(N2CCN(c3ccccc3)CC2)nc2c1Nc1ccccc1S2,> 200 µM,3.15

# — ChEMBL document CHEMBL1142901, “Design and synthesis of pyrimido[4,5-b][1,4]benzothiazine derivatives, as potent 15-lipoxygenase inhibitors” (Bioorg Med Chem, 2007)
